Data set [1] addresses T1, Cyclin-dependent kinase 4 (Homo sapiens, UniProt P11802). In words: Inhibition of CDK4-mediated retinoblastoma protein phosphorylation by dose-response curve analysis. The procedure, abridged:
(§1)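 Kinase assay read as Rb phosphorylation by cyclin D1-CDK4 or cyclin E-CDK2. IC50 is the concentration (μg/mL) giving 50% inhibition of Rb phosphorylation, read from the dose-response curve. Values are means of at least two determinations.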

Data set [2] has as its target Cyclin-dependent kinase 2 (Homo sapiens, UniProt P24941). In words: Inhibition of CDK2-mediated retinoblastoma protein phosphorylation by dose-response curve analysis. The method in brief: as §1
The target in data set [3] is T1, Cyclin-dependent kinase 4. As to the kind of experiment: Inhibition of CDK4-mediated retinoblastoma protein phosphorylation up to 20 ug/mL by dose-response curve analysis. The procedure, abridged:
as §1

For data set [4], the system named is HCT-116. As to the kind of experiment: Antiproliferative activity against human HCT116 cells by dose-response curve analysis. The class given is functional, cell-based. The method in brief:
(§2)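 Cell growth inhibition measured from dose-response curves at ten concentrations. IC50 is the concentration giving 50% growth inhibition, read from these curves.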

The next data set deals with PC-6. As to the kind of experiment: Antiproliferative activity against human PC6 cells by dose-response curve analysis. The class given is functional, cell-based. The procedure, abridged:
as §2

A further data set has as its system WiDr. As to the kind of experiment: Antiproliferative activity against human WiDr cells by MTT assay. The class given is functional, cell-based. The method in brief:
as §2

The next data set concerns DLD-1. As to the kind of experiment: Antiproliferative activity against human DLD1 cells by MTT assay. The class given is functional, cell-based. The method in brief:
as §2
In general terms: Tetrazolium dyes change colour on reduction, which living cells bring about.

The test system of data set [5] is HCT-116. In words: Antiproliferative activity against docetaxal-resistant human HCT116 cells by MTT assay. The class given is functional, cell-based. The procedure, abridged:
as §2

The subject of data set [6] is HCT-116. As to the kind of experiment: Antiproliferative activity against SN2-3-resistant human HCT116 cells by MTT assay. The class given is functional, cell-based. The procedure, abridged:
as §2

In another data set the test system is MKN-28. As to the kind of experiment: Antiproliferative activity against human MKN28 cells by MTT assay. The class given is functional, cell-based. The procedure, abridged: as §2
The subject of another data set is MDA-MB-231. As to the kind of experiment: Antiproliferative activity against human MDA-MB-231 cells by MTT assay. The class given is functional, cell-based. The procedure, abridged:
as §2

A further data set relates to MDA-MB-468. In words: Antiproliferative activity against human MDA-MB-468 cells by MTT assay. The class given is functional, cell-based. The procedure, abridged:
as §2

Data set [7] can be described thus: Antiproliferative activity against mouse B16-BL6 cells by MTT assay. The class given is functional, cell-based. The method in brief:
as §2

The next data set concerns P388. As to the kind of experiment: Antiproliferative activity against mouse P388 cells by MTT assay. The class given is functional, cell-based. The method in brief: as §2
The nature of data set [8]: Aqueous solubility in water. The class given is physicochemical.

These results are taken from ChEMBL document CHEMBL1149082, “Discovery of novel thieno[2,3-d]pyrimidin-4-yl hydrazone-based inhibitors of Cyclin D1-CDK4: synthesis, biological evaluation, and structure-activity relationships” (Bioorg Med Chem Lett, 2009).

Converted amounts (≈) assume the structure as drawn. The source made the active and inactive calls. No cut-off for these calls is given here. A value given as a limit tells only on which side of the number the result lay.

T1 sequence (P11802 whole entry): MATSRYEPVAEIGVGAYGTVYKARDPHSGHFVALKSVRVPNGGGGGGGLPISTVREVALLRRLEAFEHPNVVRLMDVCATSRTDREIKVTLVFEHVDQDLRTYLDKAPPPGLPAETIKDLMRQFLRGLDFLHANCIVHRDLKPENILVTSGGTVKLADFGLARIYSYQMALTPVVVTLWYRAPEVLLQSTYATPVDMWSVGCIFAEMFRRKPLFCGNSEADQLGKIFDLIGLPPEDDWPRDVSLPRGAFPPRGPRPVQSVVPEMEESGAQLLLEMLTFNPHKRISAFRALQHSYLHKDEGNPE

Turning to `CC(C)c1cc2c(-n3ccc(-c4cccs4)n3)ncnc2s1`, the IC50 in [1] and in [2] was greater than 61.3 µM throughout. Besides, the result in data set [3] was inactive.

For `C/C(=N/Nc1ncnc2sc(C(C)C)cc12)c1cccs1`, the half-maximal inhibitory concentration (IC50) (usually the concentration that gives 50% inhibition) in data set [1] was 8.85 µM; in [2] it was 28.1 µM.

`CNCc1cccc(/C=N\Nc2ncnc3sc(C(C)(C)C)cc23)n1`: the IC50 in data set [1] is 0.705 µM; in data set [2], 20 µM; in the data set with HCT-116 [4] it was 0.185 µg/mL (≈ 0.522 µM); in the data set with PC-6 it was 0.189 µg/mL (≈ 0.533 µM); in the data set on WiDr, 0.263 µg/mL (≈ 0.742 µM); in the data set with DLD-1, 0.221 µg/mL (≈ 0.623 µM). For the same molecule, the IC50 in the data set with HCT-116 [5] was 0.29 µg/mL (≈ 0.818 µM); in the data set with HCT-116 [6] it was 0.269 µg/mL (≈ 0.759 µM); in the data set with MKN-28, 0.686 µg/mL (≈ 1.94 µM); in the data set on MDA-MB-231, 0.279 µg/mL (≈ 0.787 µM); with MDA-MB-468 it was 0.159 µg/mL (≈ 0.449 µM); in [7] it was 0.379 µg/mL (≈ 1.07 µM). This molecule came in with an IC50 in the data set with P388 of 0.131 µg/mL (≈ 0.37 µM).

Regarding `CC(C)c1cc2c(N/N=C\c3ccccn3)ncnc2s1`, the IC50 in data set [1] was 2.96 µM; in data set [2] it was 10.4 µM; with HCT-116 [4], 0.01 µg/mL (≈ 0.0336 µM); in the data set with PC-6 it was 0.003 µg/mL (≈ 0.0101 µM).

Consider `CC(C)(C)c1cc2c(N/N=C\c3cccnc3)ncnc2s1`, for which the IC50 in [1] is 1.61 µM; in [2], 1.8 µM; in the data set on PC-6, 1.45 µg/mL (≈ 4.66 µM).

`Cc1ccc(/C=N\Nc2ncnc3sc(C(C)(C)C)cc23)nc1`: the IC50 was 2.7 µM in [1], 36.9 µM in data set [2], 0.02 µg/mL (≈ 0.0615 µM) with HCT-116 [4] and 0.009 µg/mL (≈ 0.0277 µM) in the data set with PC-6.

For `C(=N/Nc1ncnc2sc3c(c12)CCCC3)/c1cccs1`, the IC50 in data set [1] and in data set [2] was greater than 63.6 µM each time.

As for `CC(C)c1cc2c(N/N=C\c3cccs3)ncnc2s1`, the results for the IC50 in [1] and in data set [2] were 0.165 µM and 1.16 µM, respectively. In addition, the solubility (usually how much of the substance goes into solution per volume) in [8] is less than 0.1 µg/mL.

Take `CCc1cc2c(N/N=C\c3cccs3)nc(-c3ccccc3)nc2s1`: the IC50 in data set [1] and in data set [2] was greater than 54.9 µM each time.

Consider `CC(C)(C)c1cc2c(N/N=C\c3cccc(CN4CCOCC4)n3)ncnc2s1`, for which the 50% inhibitory concentration (IC50) in data set [1] is 0.414 µM; in [2], 13.4 µM; in the data set on HCT-116 [4] it was 0.363 µg/mL (≈ 0.884 µM); in the data set on PC-6, 0.261 µg/mL (≈ 0.636 µM).

For `Cc1csc2ncnc(N/N=C\c3cccs3)c12`, the half-inhibitory concentration (IC50) in [1] and in [2] was greater than 72.9 µM throughout.

As for `CC(C)(C)c1cc2c(N/N=C\c3cccc(CN)n3)ncnc2s1`, the concentration for half-maximal inhibition (IC50) was 1.73 µM in [1], 10.6 µM in data set [2], 0.059 µg/mL (≈ 0.173 µM) in the data set on HCT-116 [4] and 0.036 µg/mL (≈ 0.106 µM) in the data set with PC-6.

With `CCc1cc2c(N/N=C\c3cccs3)ncnc2s1`, the IC50 in data set [1] is 2.6 µM; in [2] it was 3.81 µM; in the data set on HCT-116 [4] it was 1.61 µg/mL (≈ 5.58 µM); in the data set with PC-6, 0.566 µg/mL (≈ 1.96 µM); with WiDr, 1.36 µg/mL (≈ 4.72 µM); in the data set with DLD-1, 1.12 µg/mL (≈ 3.88 µM). Also, the IC50 with HCT-116 [5] was found to be 1.21 µg/mL (≈ 4.2 µM); in the data set with HCT-116 [6] it was 1.34 µg/mL (≈ 4.65 µM); in the data set on MKN-28, 2.86 µg/mL (≈ 9.92 µM); in the data set on MDA-MB-231 it was 1.87 µg/mL (≈ 6.48 µM); in the data set on MDA-MB-468, 0.048 µg/mL (≈ 0.166 µM); in data set [7], 2.44 µg/mL (≈ 8.46 µM). This molecule also had an IC50 in the data set with P388 of 1.01 µg/mL (≈ 3.5 µM).

Consider `CC(C)c1cc2c(N/N=C\c3ccco3)ncnc2s1`, for which the half-maximal inhibitory concentration (IC50) in data set [1] is 1.36 µM; in data set [2], 1.92 µM; with PC-6, 3.78 µg/mL (≈ 13.2 µM).
